Published values collected from several papers.
Protocols differ between the studies behind these lines.
Read-out: cell growth or viability

COc1cc(Nc2nccc(-c3cnn4nc(OC)ccc34)n2)cc(C(F)(F)F)c1
IC50 (MOLT-4; ATP luminescence): 270 nM

CC(=O)O[C@@]12CO[C@@H]1C[C@H](O)[C@@]1(C)C(=O)[C@H](O)C3=C(C)[C@@H](OC(=O)[C@H](O)[C@@H](NC(=O)OC(C)(C)C)c4ccccc4)C[C@@](O)([C@@H](OC(=O)c4ccccc4)[C@H]21)C3(C)C
inhibition (LNCaP; trypan blue; 3 nM; 72 h): > 65%

COc1cc2c(cc1OS(N)(=O)=O)CCN(Cc1cccc([N+](=O)[O-])c1)C2
GI50 (DU-145; WST-1; 96 h): 3030 nM

O=C(O)c1ccc(C(c2c[nH]c3ccccc23)c2c[nH]c3ccccc23)cc1
inhibition (DU-145; MTT; 100 µM; 48 h): 34%

COc1ccc(CN2CCc3cc(OS(N)(=O)=O)c(OC)cc3C2)cc1
GI50 (DU-145; WST-1; 96 h): 57200 nM

O=C(O)/C=C/c1ccc(C(c2c[nH]c3ccccc23)c2c[nH]c3ccccc23)s1
inhibition (DU-145; MTT; 100 µM; 48 h): 55%

COc1cc2c(cc1O)CCN(Cc1cccc(OC(F)(F)F)c1)C2
GI50 (DU-145; WST-1; 96 h): 55000 nM

Cn1cc(C(c2ccc(C(=O)O)cc2)c2cn(C)c3ccccc23)c2ccccc21
inhibition (DU-145; MTT; 100 µM; 48 h): ~20%

COc1ccc(-c2ccc(-c3ccc(C(=N)N)nc3)s2)cc1Cl
GI50 (BT-549; SRB): 1720 nM

Cc1cccc2c(C(c3ccc(/C=C/C(=O)O)s3)c3c[nH]c4c(C)cccc34)c[nH]c12
inhibition (DU-145; MTT; 100 µM; 48 h): 78%

CC(C)C[C@H](NC(=O)[C@H](Cc1ccccc1)NC(=O)c1cnccn1)B(O)O
IC50 (MOLT-4; ATP luminescence): 3.7 nM

FC(F)(F)c1ccc(C(c2c[nH]c3ccccc23)c2c[nH]c3ccccc23)cc1
inhibition (DU-145; MTT; 100 µM; 48 h): 95%

COc1cc2c(cc1OS(N)(=O)=O)CCN(S(=O)(=O)c1ccccc1OC)C2
GI50 (DU-145; WST-1; 96 h): > 100000 nM

COc1ccc(-c2ccc(-c3ccc(C(=N)N)nc3)s2)cc1
GI50 (SF-295; SRB): 1710 nM

COc1cccc(Oc2ccccc2NC(=O)CNC(=O)c2cccc3ccccc23)c1
GI50 (MOLT-4; SRB; 48 h): 661 nM
